Experimental data from ChEMBL document CHEMBL3399983, “Synthesis and biological activity of novel mono-indole and mono-benzofuran inhibitors of bacterial transcription initiation complex formation” (Bioorg Med Chem, 2015).
Active and inactive are the calls of the source. No cut-off for these calls is given here.

Legend:
[1] = Inhibition of interaction of RNA polymerase beta' subunit CH-region and region 2.2 of RNA polymerase sigma factor RpoD/RNA polymerase sigma factor sigA (unknown origin) at 15 uM […] followed by incubation at room temperature for 1 hr by ELISA method
[2] = system: Bacillus subtilis; assay: Growth inhibition of Bacillus subtilis 168 at 200 uM incubated for 16 hrs; format: functional; conditions: for inhibition of growth at 200 µM: Bacillus subtilis, 168, 16 h, read-out: GI
[3] = system: Escherichia coli; assay: Growth inhibition of Escherichia coli DH5[alpha] at 200 uM incubated for 16 hrs; format: functional; conditions: for inhibition of growth at 200 µM: read-out: GI
Method in brief: (§1)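 E. coli DH5α grown at 37 °C in LB with shaking to OD600 0.6–0.7, then added to wells holding compound diluted from a 50 mM DMSO stock. Plates shaken at 37 °C, with OD600 read every 10 min over 16 h against an LB blank. Growth inhibition expressed as % of the no-inhibitor control.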

[4] = system: Staphylococcus aureus; assay: Growth inhibition of Staphylococcus aureus at 200 uM incubated for 16 hrs; format: functional; conditions: read-out: GI
[5] = system: Escherichia coli; assay: Growth inhibition of Escherichia coli DH5[alpha] assessed as effect on exponential phase of bacterial growth at 200 uM incubated for 16 hrs; format: functional; conditions: read-out: GI; method in brief: as §1
[6] = system: Bacillus subtilis; assay: Growth inhibition of Bacillus subtilis 168 assessed as effect on exponential phase of bacterial growth at 200 uM incubated for 16 hrs; format: functional; conditions: Bacillus subtilis, 168, 16 h; read-out: GI
[7] = Inhibition of interaction of RNA polymerase beta' subunit CH-region and region 2.2 of RNA polymerase sigma factor RpoD/RNA polymerase sigma factor sigA (unknown origin) pre-incubated at 37 degC for 15 mins with enzyme followed by incubation at room temperature for 1 hr by ELISA method
[8] = system: Escherichia coli; assay: Growth inhibition of Escherichia coli DH5[alpha] incubated for 16 hrs; format: functional; method in brief: as §1
[9] = system: Bacillus subtilis; assay: Growth inhibition of Bacillus subtilis 168 incubated for 16 hrs; format: functional

Row | Compound | inhibition [1] | inhibition of growth at 200 µM [2] | inhibition of growth at 200 µM [3] | growth inhibition (GI) [2] | other results
1 | COc1cc(OC)c2c(-c3ccc(Br)cc3)c[nH]c2c1C(=O)C(=O)N1CCCCC1 | 32% | 14% | 26% | – | –
2 | O=C(C(=O)N1CCCCC1)c1c[nH]c2ccccc12 | 37% | 12% | 9% | – | –
3 | COc1cc(OC)c2c(C)c(C(=O)C(=O)N3CCOCC3)[nH]c2c1 | 33% | 2% | 2% | – | –
4 | COc1cc(OC)c2c(-c3ccc(Br)cc3)c[nH]c2c1C(=O)C(=O)Nc1ccc(C)cc1 | – | – | 29% | inactive | –
5 | COc1cc(OC)c2c(-c3ccc(Cl)cc3)c[nH]c2c1C(=O)NNc1ccccc1 | 60% | – | 21% | inactive | –
6 | COc1cc(OC)c2c(C)c(C(=O)C(=O)N3CCN(Cc4ccccc4)CC3)[nH]c2c1 | 46% | 7% | 16% | – | –
7 | COc1cc(OC)c2c(-c3ccc(Br)cc3)c[nH]c2c1C(=O)Nc1ccccc1 | 49% | 7% | 13% | – | –
8 | COc1cc(OC)c2c(-c3ccc(Cl)cc3)c[nH]c2c1C(=O)C(=O)N1CCCC1 | inactive | – | 23% | – | inhibition of growth at 200 µM [4]: 60%
9 | COc1cc(OC)c2c(-c3ccc(Br)cc3)c[nH]c2c1C(=O)C(=O)NNc1ccccc1 | 34% | 10% | 24% | – | –
10 | COc1cc(OC)c2c(-c3ccc(Br)cc3)c[nH]c2c1C(=O)NNc1ccccc1 | 44% | – | 23% | inactive | –
11 | COc1cc(OC)c2c(C)c(C(=O)C(=O)N3CCN(C)CC3)[nH]c2c1 | 44% | – | – | inactive | growth inhibition (GI) [3]: inactive
12 | COc1cc(OC)c2c(-c3ccc(Cl)cc3)c[nH]c2c1C(=O)C(=O)Nc1ccc(C)cc1 | 37% | – | 20% | inactive | –
13 | COc1cc(OC)c2c(-c3ccc(Cl)cc3)c[nH]c2c1C(=O)C(=O)N1CCOCC1 | inactive | – | – | inactive | inhibition of growth at 200 µM [5]: 38%
14 | COc1cc(OC)c2c(-c3ccc(Cl)cc3)c[nH]c2c1C(=O)C(=O)Nc1ccccc1 | 23% | 26% | 23% | – | –
15 | COc1cc(OC)c2c(-c3ccc(Cl)cc3)c[nH]c2c1C(=O)Nc1ccc(C)cc1 | – | 13% | 13% | – | –
16 | COc1cc(OC)c2c(C)c(C)[nH]c2c1C(=O)C(=O)N1CCOCC1 | 7% | – | – | – | inhibition of growth at 200 µM [6]: 42%; growth inhibition (GI) [3]: inactive
17 | COc1cc(OC)c2c(-c3ccc(Br)cc3)c[nH]c2c1C(=O)C(=O)N1CCOCC1 | 31% | – | – | inactive | inhibition of growth at 200 µM [5]: 59%; IC50 [7]: 33.9 µM; GI [8]: >100 µM
18 | COc1cc(OC)c2c(C)c(C)[nH]c2c1C(=O)C(=O)N1CCCCC1 | 39% | – | 24% | – | inhibition of growth at 200 µM [6]: 57%
19 | COc1cc(OC)c2c(-c3ccc(Cl)cc3)c[nH]c2c1C(=O)C(=O)N1CCCCC1 | inactive | – | – | inactive | growth inhibition (GI) [3]: inactive
20 | COc1cc(OC)c2c(-c3ccc(Br)cc3)c[nH]c2c1C(=O)Nc1ccc(C)cc1 | – | 36% | 12% | – | –

Row | Compound | inhibition [1] | inhibition of growth at 200 µM [2] | inhibition of growth at 200 µM [3] | growth inhibition (GI) [2] | other results
21 | COc1cc(OC)c2c(-c3ccc(Cl)cc3)c(C(=O)N3CCOCC3)[nH]c2c1 | inactive | – | 42% | inactive | –
22 | COc1cc(OC)c2c(C)c(C)[nH]c2c1C(=O)C(=O)N1CCN(c2ccccn2)CC1 | 27% | 12% | 13% | – | –
23 | O=C(C(=O)N1CCN(c2ccccn2)CC1)c1c[nH]c2ccccc12 | 27% | 10% | 4% | – | –
24 | COc1cc(OC)c2c(-c3ccc(Br)cc3)c[nH]c2c1C(=O)C(=O)N1CCN(Cc2ccccc2)CC1 | 8% | – | 6% | inactive | –
25 | COc1cc(OC)c2c(-c3ccc(Br)cc3)c(C(=O)C(=O)N3CCCCC3)[nH]c2c1 | 39% | 22% | 7% | – | –
26 | COc1cc(OC)c2c(C)c(C(=O)C(=O)N3CCCCC3)[nH]c2c1 | 17% | – | – | inactive | growth inhibition (GI) [3]: inactive
27 | COc1cc(OC)c2c(-c3ccc(Br)cc3)c(C(=O)C(=O)N3CCN(c4ccccn4)CC3)[nH]c2c1 | 25% | 19% | 38% | – | –
28 | COc1cc(OC)c2c(-c3ccc(Cl)cc3)c(C(=O)C(=O)N3CCOCC3)[nH]c2c1 | 27% | – | 37% | – | inhibition of growth at 200 µM [6]: 37%
29 | CCOC(=O)CNC(=O)C(=O)c1[nH]c2cc(OC)cc(OC)c2c1-c1ccc(Cl)cc1 | 42% | – | 53% | inactive | –
30 | COc1cc(OC)c2c(-c3ccc(Br)cc3)c[nH]c2c1C(=O)C(=O)Nc1ccccc1 | 34% | 36% | 33% | – | –
31 | COc1cc(OC)c2c(-c3ccccc3)c(C(=O)C(=O)N3CCN(c4ccccn4)CC3)oc2c1 | 41% | 3% | 10% | – | –
32 | COc1cc(OC)c2c(-c3ccc(Br)cc3)c(C(=O)C(=O)N3CCCC3)[nH]c2c1 | inactive | – | – | inactive | growth inhibition (GI) [3]: inactive
33 | COc1cc(OC)c2c(-c3ccc(Cl)cc3)c(C(=O)C(=O)N3CCCCC3)[nH]c2c1 | inactive | – | 18% | inactive | –
34 | COc1cc(OC)c2c(C)c(C(=O)C(=O)N3CCN(c4ccccn4)CC3)[nH]c2c1 | 48% | 14% | 38% | – | –
35 | COc1cc(OC)c2c(-c3ccccc3)c(C(=O)C(=O)N3CCOCC3)oc2c1 | 29% | – | 6% | – | inhibition of growth at 200 µM [6]: 70%; IC50 [7]: 71.6 µM; GI [9]: >100 µM
36 | COc1cc(OC)c2c(C)c(C(=O)C(=O)N3CCCC3)[nH]c2c1 | 44% | – | – | inactive | growth inhibition (GI) [3]: inactive
37 | O=C(C(=O)N1CCN(Cc2ccccc2)CC1)c1c[nH]c2ccccc12 | 21% | 70% | 6% | – | –
38 | COc1cc(OC)c2c(-c3ccc(Cl)cc3)c[nH]c2c1C(=O)C(=O)NNc1ccccc1 | 26% | – | 20% | inactive | –
39 | O=C(C(=O)N1CCOCC1)c1c[nH]c2ccccc12 | 39% | – | 4% | inactive | –
